# Key:
# Type in all cases: functional
# SK-MEL-28 = experiment: Growth inhibition of human SK-MEL-28 cells assessed as cell viability at 1 uM incubated for 48 hrs by sulforhodamine B assay; conditions: SK-MEL-28, 48 h, read-out: Activity
# SNB-75 = experiment: Cell cycle arrest in human SNB75 cells assessed as accumulation in preG1 phase at 2 uM incubated for 24 hrs by propidium iodide based flow cytometry (reference value: 1.85 %)
# In short: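 SNB-75 cells were exposed to 2 µM for 24 h at 37 °C, 5% CO2, then washed with PBS and fixed in 70% ethanol on ice for 15 min. They were stained 1 h at room temperature with 50 µg/mL propidium iodide, 0.1 mg/mL RNase A and 0.05% Triton X-100. DNA content was read by flow cytometry to give the % of cells in pre-G1, G0/G1, S and G2/M.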
# HCT-116 = experiment: Growth inhibition of human HCT116 cells incubated for 48 hrs by sulforhodamine B assay; conditions: HCT-116, 48 h
# In short: (§1)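 NCI-60 five-dose mode: five tenfold dilutions (0.01, 0.1, 1, 10, 100 µM) are applied for 48 h to cells in RPMI 1640 with 5% FBS at 37 °C. Endpoint is TCA fixation with sulforhodamine B read at 515 nm. % growth comes from the 0 h and control absorbances. GI50 is the concentration giving a 50% reduction in net cell growth.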
# BT-549 = experiment: Growth inhibition of human BT549 cells assessed as cell viability at 0.1 uM incubated for 48 hrs by sulforhodamine B assay; conditions: BT-549, 48 h, read-out: Activity
# CAKI-1 = experiment: Growth inhibition of human Caki1 cells incubated for 48 hrs by sulforhodamine B assay; conditions: CAKI-1, 48 h; in short: as §1
# SK-MEL-2 = experiment: Growth inhibition of human SK-MEL-2 cells incubated for 48 hrs by sulforhodamine B assay; conditions: SK-MEL-2, 48 h
# In short: (§2)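 NCI-60 five-dose SRB assay. Cells were exposed for 48 h to tenfold dilutions of 0.01, 0.1, 1, 10 and 100 µM, in RPMI 1640 with 5% FBS. Plates fixed with TCA at the time of drug addition served as the time-zero reference. GI50 is the concentration giving a 50% reduction in net growth. TGI is total growth inhibition. LC50 is a net 50% loss of the initial cells.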
# Malme-3M = experiment: Growth inhibition of human MALME-3M cells assessed as cell viability at 0.001 uM incubated for 48 hrs by sulforhodamine B assay relative to control; conditions: read-out: Activity
# MOLT-4 = experiment: Growth inhibition of human MOLT4 cells assessed as cell viability at 100 uM incubated for 48 hrs by sulforhodamine B assay; conditions: MOLT-4, 48 h, read-out: Activity
# PC-3 = experiment: Growth inhibition of human PC3 cells incubated for 48 hrs by sulforhodamine B assay; conditions: PC-3, 48 h; in short: as §2
# NCI-H460 = experiment: Growth inhibition of human NCI-H460 cells assessed as cell viability at 0.1 uM incubated for 48 hrs by sulforhodamine B assay; conditions: NCI-H460, 48 h, read-out: Activity
# SNB-19 [1] = experiment: Growth inhibition of human SNB19 cells incubated for 48 hrs by sulforhodamine B assay; conditions: SNB-19, 48 h; in short: as §2
# LOX IMVI = experiment: Growth inhibition of human LOXIMVI cells incubated for 48 hrs by sulforhodamine B assay
# In short: (§3)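 NCI-60 five-dose SRB assay in RPMI 1640 with 5% FBS, 37 °C, 5% CO2. Compound given at five tenfold dilutions, 0.01–100 µM, for 48 h. Adherent cells fixed with TCA, suspension cells with 16% final TCA. Bound SRB read at 515 nm and growth calculated against time-zero and untreated controls. GI50 taken from dose–response curves as the concentration giving a 50% decrease in net cell growth.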
# OVCAR-5 = experiment: Growth inhibition of human OVCAR5 cells incubated for 48 hrs by sulforhodamine B assay; conditions: OVCAR-5, 48 h; in short: as §2
# SNB-19 [2] = experiment: Growth inhibition of human SNB19 cells assessed as cell viability at 0.1 uM incubated for 48 hrs by sulforhodamine B assay; conditions: SNB-19, 48 h, read-out: Activity
# UO-31 [3] = experiment: Growth inhibition of human UO31 cells assessed as cell viability at 1 uM incubated for 48 hrs by sulforhodamine B assay; conditions: UO-31, 48 h, read-out: Activity
# SR = experiment: Growth inhibition of human SR cells assessed as cell viability at 100 uM incubated for 48 hrs by sulforhodamine B assay; conditions: read-out: Activity
# SK-OV-3 = experiment: Growth inhibition of human SKOV3 cells assessed as cell viability at 0.1 uM incubated for 48 hrs by sulforhodamine B assay; conditions: SK-OV-3, 48 h, read-out: Activity
# A498 = experiment: Growth inhibition of human A498 cells incubated for 48 hrs by sulforhodamine B assay; conditions: A498, 48 h; in short: as §1
# UO-31 [4] = experiment: Growth inhibition of human UO31 cells assessed as cell viability at 0.001 uM incubated for 48 hrs by sulforhodamine B assay relative to control; conditions: UO-31, 48 h, read-out: Activity
# OVCAR-3 = experiment: Growth inhibition of human OVCAR3 cells incubated for 48 hrs by sulforhodamine B assay; conditions: OVCAR-3, 48 h; in short: as §3
# COLO 205 = experiment: Growth inhibition of human COLO205 cells assessed as cell viability at 1 uM incubated for 48 hrs by sulforhodamine B assay; conditions: COLO 205, 48 h, read-out: Activity
# [5] = read-out: LC50 (the source's name)
# [6] = read-out: pLC50 (the source's name) (converted)
structure (smiles),measurement,setting,value
CC1=C(C(=O)OCc2ccccc2)C(c2ccc3c(c2)OCO3)n2c(nc3ccccc32)N1 (racemic),viability at 1 µM,SK-MEL-28,63%
same,Activity,SNB-75,24.82%
same,GI50,HCT-116; read-out: GI50,0.47 µM
same,LC50,HCT-116; read-out: LC50,> 100 µM
same,TGI,HCT-116; read-out: TGI,> 100 µM
same,GI50,HCT-116; read-out: pGI50 (converted),0.479 µM
same,LC50,HCT-116; read-out: pLC50 (converted),> 100 µM
same,TGI,HCT-116; read-out: pTGI,> 100 µM
same,viability at 0.1 µM,BT-549,87%
same,GI50,CAKI-1; read-out: GI50,0.28 µM
same,CC50,CAKI-1; [5],> 100 µM
same,TGI,CAKI-1; read-out: TGI,> 100 µM
same,GI50,CAKI-1; read-out: pGI50 (converted),0.282 µM
same,CC50,CAKI-1; [6],> 100 µM
same,TGI,CAKI-1; read-out: pTGI,> 100 µM
same,GI50,SK-MEL-2; read-out: GI50,1.29 µM
same,LC50,SK-MEL-2; read-out: LC50,> 100 µM
same,TGI,SK-MEL-2; read-out: TGI,> 100 µM
same,GI50,SK-MEL-2; read-out: pGI50 (converted),1.29 µM
same,LC50,SK-MEL-2; read-out: pLC50 (converted),> 100 µM
same,TGI,SK-MEL-2; read-out: pTGI,> 100 µM
same,viability at 0.001 µM,Malme-3M,94%
same,viability at 100 µM,MOLT-4,33%
same,GI50,PC-3; read-out: GI50,0.55 µM
same,CC50,PC-3; [5],> 100 µM
same,TGI,PC-3; read-out: TGI,> 100 µM
same,GI50,PC-3; read-out: pGI50 (converted),0.55 µM
same,CC50,PC-3; [6],> 100 µM
same,TGI,PC-3; read-out: pTGI,> 100 µM
same,viability at 0.1 µM,NCI-H460,100%
same,GI50,SNB-19 [1]; read-out: GI50,0.56 µM
same,CC50,SNB-19 [1]; [5],> 100 µM
same,TGI,SNB-19 [1]; read-out: TGI,> 100 µM
same,GI50,SNB-19 [1]; read-out: pGI50 (converted),0.562 µM
same,CC50,SNB-19 [1]; [6],> 100 µM
same,TGI,SNB-19 [1]; read-out: pTGI,> 100 µM
same,GI50,LOX IMVI; read-out: GI50,0.55 µM
same,LC50,LOX IMVI; read-out: LC50,> 100 µM
same,TGI,LOX IMVI; read-out: TGI,> 100 µM
same,GI50,LOX IMVI; read-out: pGI50 (converted),0.55 µM
same,LC50,LOX IMVI; read-out: pLC50 (converted),> 100 µM
same,TGI,LOX IMVI; read-out: pTGI,> 100 µM
same,GI50,OVCAR-5; read-out: GI50,> 100 µM
same,CC50,OVCAR-5; [5],> 100 µM
same,TGI,OVCAR-5; read-out: TGI,> 100 µM
same,GI50,OVCAR-5; read-out: pGI50 (converted),> 100 µM
same,CC50,OVCAR-5; [6],> 100 µM
same,TGI,OVCAR-5; read-out: pTGI,> 100 µM
same,viability at 0.1 µM,SNB-19 [2],95%
same,viability at 1 µM,UO-31 [3],38%
same,viability at 100 µM,SR,38%
same,viability at 0.1 µM,SK-OV-3,97%
same,GI50,A498; read-out: GI50,0.36 µM
same,CC50,A498; [5],> 100 µM
same,TGI,A498; read-out: TGI,> 100 µM
same,GI50,A498; read-out: pGI50 (converted),0.363 µM
same,CC50,A498; [6],> 100 µM
same,TGI,A498; read-out: pTGI,> 100 µM
same,viability at 0.001 µM,UO-31 [4],86%
same,GI50,OVCAR-3; read-out: GI50,0.26 µM
same,CC50,OVCAR-3; [5],> 100 µM
same,TGI,OVCAR-3; read-out: TGI,1.09 µM
same,GI50,OVCAR-3; read-out: pGI50 (converted),0.257 µM
same,CC50,OVCAR-3; [6],> 100 µM
same,TGI,OVCAR-3; read-out: pTGI (converted),1.1 µM
same,viability at 1 µM,COLO 205,28%

# From ChEMBL document CHEMBL4406880, “Design, synthesis, and bioactivity of dihydropyrimidine derivatives as kinesin spindle protein inhibitors” (Bioorg Med Chem, 2019)
